Experimental data reported in ChEMBL document CHEMBL3585295, “Synthesis and discovery of (I-3,II-3)-biacacetin as a novel non-zinc binding inhibitor of MMP-2 and MMP-9” (Bioorg Med Chem, 2015).
The source made the active and inactive calls. The rule behind the calls is not given here.

Assays:
[1] = target: 72 kDa type IV collagenase (Homo sapiens) (UniProt P08253); assay: Inhibition of MMP-2 activity in human HT1080 cells by gelatin zymography; format: cell-based; conditions: HT-1080
In short: (§1)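 HT1080 human fibrosarcoma cells grown in DMEM with 10% FBS; cells treated with compound, 0.5% DMSO as vehicle control, dose series 2.5–10 µM. Conditioned media run on 10% polyacrylamide/0.4% SDS gels containing 2 mg/ml gelatin, non-reducing, 120 V 150 min. Gels washed in 2.5% Triton X-100 30 min, developed overnight at 37 °C (50 mM Tris–HCl pH 7.6, 200 mM NaCl, 5 mM CaCl2, 0.2% Brij-35). Bands quantified densitometrically as % inhibition; triplicates, three independent experiments.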

[2] = target: Matrix metalloproteinase-9 (Homo sapiens) (UniProt P14780); assay: Inhibition of MMP-9 activity in human HT1080 cells by gelatin zymography; format: cell-based; conditions: HT-1080; in short: as §1
Sequence of Matrix metalloproteinase-9 (Homo sapiens) (P14780 whole entry): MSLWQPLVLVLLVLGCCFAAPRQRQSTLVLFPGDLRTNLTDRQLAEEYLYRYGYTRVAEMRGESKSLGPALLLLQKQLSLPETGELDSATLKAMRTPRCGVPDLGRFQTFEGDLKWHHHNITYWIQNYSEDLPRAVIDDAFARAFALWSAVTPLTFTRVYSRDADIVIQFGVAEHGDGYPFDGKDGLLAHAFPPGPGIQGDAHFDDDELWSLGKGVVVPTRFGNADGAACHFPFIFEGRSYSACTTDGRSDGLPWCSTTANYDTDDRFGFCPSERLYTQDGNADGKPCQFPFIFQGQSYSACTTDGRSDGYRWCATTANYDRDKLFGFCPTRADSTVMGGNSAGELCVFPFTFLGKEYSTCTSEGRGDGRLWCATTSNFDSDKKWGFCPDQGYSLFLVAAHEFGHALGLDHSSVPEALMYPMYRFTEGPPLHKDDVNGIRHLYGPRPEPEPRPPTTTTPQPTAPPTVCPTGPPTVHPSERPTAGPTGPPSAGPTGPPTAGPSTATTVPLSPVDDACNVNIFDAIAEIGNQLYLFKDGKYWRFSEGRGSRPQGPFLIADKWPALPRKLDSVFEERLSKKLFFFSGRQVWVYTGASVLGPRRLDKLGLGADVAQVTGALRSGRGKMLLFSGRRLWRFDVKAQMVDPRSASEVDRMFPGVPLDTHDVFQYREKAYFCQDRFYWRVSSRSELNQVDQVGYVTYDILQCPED

[3] = target: 72 kDa type IV collagenase (Homo sapiens) (UniProt P08253); assay: Inhibition of MMP-2 activity in human HT1080 cells at 5 uM by gelatin zymography; format: cell-based; conditions: HT-1080; in short: as §1
[4] = target: Matrix metalloproteinase-9 (Homo sapiens) (UniProt P14780); assay: Inhibition of MMP-9 activity in human HT1080 cells at 5 uM by gelatin zymography; format: cell-based; conditions: HT-1080; in short: as §1
[5] = target: 72 kDa type IV collagenase (Homo sapiens) (UniProt P08253); assay: Inhibition of MMP-2 activity in human HT1080 cells at 10 uM by gelatin zymography; format: cell-based; conditions: HT-1080; in short: as §1
[6] = target: Matrix metalloproteinase-9 (Homo sapiens) (UniProt P14780); assay: Inhibition of MMP-9 activity in human HT1080 cells at 10 uM by gelatin zymography; format: cell-based; conditions: HT-1080; in short: as §1
[7] = target: Matrix metalloproteinase 2/9 (Homo sapiens) (UniProt P08253+P14780); assay: Inhibition of MMP2/9 in human HT1080 cells assessed as reduction in degradation of fluorescien gelatin at 5 uM after 24 hrs by gelatin degradation assay; format: cell-based; conditions: HT-1080
Sequence of Matrix metalloproteinase 2/9 (Homo sapiens) (P08253 whole entry, looked up): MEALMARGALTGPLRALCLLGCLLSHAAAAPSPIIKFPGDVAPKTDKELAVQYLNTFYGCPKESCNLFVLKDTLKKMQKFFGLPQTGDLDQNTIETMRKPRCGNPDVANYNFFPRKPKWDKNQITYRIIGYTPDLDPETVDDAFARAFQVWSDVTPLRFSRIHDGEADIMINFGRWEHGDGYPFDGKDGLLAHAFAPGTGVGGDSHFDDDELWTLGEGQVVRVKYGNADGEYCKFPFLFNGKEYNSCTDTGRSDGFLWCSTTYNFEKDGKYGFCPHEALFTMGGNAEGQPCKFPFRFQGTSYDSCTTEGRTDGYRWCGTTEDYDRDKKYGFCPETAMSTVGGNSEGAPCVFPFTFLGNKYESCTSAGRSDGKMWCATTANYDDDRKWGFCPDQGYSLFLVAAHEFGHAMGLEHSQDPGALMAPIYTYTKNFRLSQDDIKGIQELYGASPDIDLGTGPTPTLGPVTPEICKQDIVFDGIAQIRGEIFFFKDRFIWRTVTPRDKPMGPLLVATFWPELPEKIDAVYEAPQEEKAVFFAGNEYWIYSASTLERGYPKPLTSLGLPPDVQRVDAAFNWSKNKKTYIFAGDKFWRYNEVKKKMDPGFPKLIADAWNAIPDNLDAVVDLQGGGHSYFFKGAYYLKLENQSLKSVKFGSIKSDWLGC
Sequence of Matrix metalloproteinase 2/9 (Homo sapiens) (P14780 whole entry, looked up): as the sequence (P14780 whole entry) above
In short: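 HT1080 cells exposed to 5 µM compound for 24 h at 37 °C on fluorescent gelatin. Cells then fixed, mounted in antifade reagent and imaged by inverted fluorescence microscopy. Degradation of the fluorescent gelatin compared with control.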

[8] = Cytotoxicity against human HT1080 cells up to 7.5 uM; format: cell-based; conditions: ht-1080
HT-1080 = assay: Inhibition of cell migration in human HT1080 cells at 5 uM after 24 hrs by transwell migration assay; format: functional, cell-based
In short: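 Transwell migration: 8 × 10^4 HT1080 cells in serum-free medium with compound placed in upper chamber; lower chamber held DMEM with 10% FBS as attractant. After 24 h, non-migrated cells swabbed off; migrated cells stained with crystal violet and counted in five random fields, expressed as % of control.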

Sequence of 72 kDa type IV collagenase (Homo sapiens) (P08253 110-660 limits assumed): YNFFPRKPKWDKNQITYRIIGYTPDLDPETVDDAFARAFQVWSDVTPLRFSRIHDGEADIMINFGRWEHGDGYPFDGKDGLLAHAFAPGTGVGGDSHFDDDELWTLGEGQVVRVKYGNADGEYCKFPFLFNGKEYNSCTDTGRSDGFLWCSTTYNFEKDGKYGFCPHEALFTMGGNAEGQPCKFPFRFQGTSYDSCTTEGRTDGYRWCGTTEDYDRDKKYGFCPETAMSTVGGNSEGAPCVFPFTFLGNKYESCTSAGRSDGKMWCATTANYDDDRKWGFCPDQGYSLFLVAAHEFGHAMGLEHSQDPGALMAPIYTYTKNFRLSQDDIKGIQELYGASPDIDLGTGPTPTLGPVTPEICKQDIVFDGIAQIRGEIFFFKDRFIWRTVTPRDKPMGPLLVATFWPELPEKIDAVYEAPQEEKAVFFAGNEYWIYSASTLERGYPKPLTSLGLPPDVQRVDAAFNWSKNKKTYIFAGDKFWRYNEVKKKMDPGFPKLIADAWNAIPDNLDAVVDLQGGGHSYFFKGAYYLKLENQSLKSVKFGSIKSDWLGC

| inhibition [1] | inhibition [2] | inhibition [5] | Structure (SMILES) | other results |
| --- | --- | --- | --- | --- |
|  |  | inactive | O=c1c(-c2c(/C=C/c3ccccc3)oc3ccccc3c2=O)c(/C=C/c2ccccc2)oc2ccccc12 | inhibition [6]: inactive |
| inactive | inactive |  | COc1cc(OC)c2c(=O)c(-c3c(-c4ccccc4)oc4cc(OC)cc(OC)c4c3=O)c(-c3ccccc3)oc2c1 |  |
|  |  | inactive | O=c1c(-c2c(-c3ccccc3)oc3cc(O)ccc3c2=O)c(-c2ccccc2)oc2cc(O)ccc12 | inhibition [6]: inactive |
| Dose-dependent effect | Dose-dependent effect | 90% | COc1ccc(-c2oc3cc(O)cc(O)c3c(=O)c2-c2c(-c3ccc(OC)cc3)oc3cc(O)cc(O)c3c2=O)cc1 | inhibition [6]: 90%; inhibition [7]: Active; Activity [8]: Non-toxic; inhibition [3]: 60%; inhibition [4]: 90%; inhibition (HT-1080): Active |

Further lines, the molecule ahead of its results:

| Structure (SMILES) | inhibition [1] | inhibition [2] | inhibition [5] | other results |
| --- | --- | --- | --- | --- |
| COc1ccc(-c2oc3cc(OC)cc(OC)c3c(=O)c2-c2c(-c3ccc(OC)cc3)oc3cc(OC)cc(OC)c3c2=O)cc1 | inactive | inactive |  |  |
| COc1ccccc1-c1oc2ccccc2c(=O)c1-c1c(-c2ccccc2OC)oc2ccccc2c1=O | inactive | inactive |  |  |
| COc1ccc2c(=O)c(-c3c(-c4ccccc4)oc4cc(OC)ccc4c3=O)c(-c3ccccc3)oc2c1 | inactive | inactive |  |  |
| COc1ccc(-c2cc(=O)c3c(O)cc(O)cc3o2)cc1 |  |  |  | inhibition [3]: inactive; inhibition [4]: inactive |
| COc1ccc(-c2oc3ccccc3c(=O)c2-c2c(-c3ccc(OC)cc3)oc3ccccc3c2=O)cc1 | inactive | inactive |  |  |
| COc1ccc(-c2oc3cc(O)cc(O)c3c(=O)c2-c2c(-c3ccc(OC)c(OC)c3)oc3cc(O)cc(O)c3c2=O)cc1OC |  |  | Active |  |
| O=c1c(-c2c(-c3ccco3)oc3ccccc3c2=O)c(-c2ccco2)oc2ccccc12 |  |  | Active |  |
